The values below come from ChEMBL document CHEMBL1157903, “Synthesis and structure-activity relationships of 2-aryl-4-oxazolylmethoxy benzylglycines and 2-aryl-4-thiazolylmethoxy benzylglycines as novel, potent PPARalpha selective activators- PPARalpha and PPARgamma selectivity modulation” (Bioorg Med Chem Lett, 2010).

Data set [1] can be described thus: Agonist activity at hamster PPARalpha. In kind it is functional, Cricetulus griseus.
A short description of data set [2]: Clearance in Sprague-Dawley rat at 5 mg/kg, iv and 10 mg/kg, po. The conditions noted are these: in vivo. In kind it is ADME, organism-based. A digest of the protocol: (§1)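 Male Sprague-Dawley rats (n = 2) given 5 mg/kg IV and 10 mg/kg PO. Vehicle: 10% NMP, 20% PEG-400, 70% potassium phosphate buffer.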
Data set [3] concerns Hamster. Nature of the data set: Antidyslipidemic activity in hamster assessed as decrease in HDL level at 10 mg/kg, po. In kind it is functional, Cricetinae. On the set-up: scale not given: the % may be the effect or the level left. A digest of the protocol:
(§2)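 Hamsters kept on high-fat diet for 2 weeks, then dosed 10 mg/kg by oral gavage once daily for 21 days (n = 8). Vehicle: 5% cremophor, 10% NMP, 5% EtOH, 80% water. HDL-c and TG measured at study end. Statistics by Dunnett test, p < 0.05.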

In data set [4] the target is T1, Peroxisome proliferator-activated receptor alpha (Homo sapiens, UniProt Q07869).
T1 sequence (Q07869 whole entry): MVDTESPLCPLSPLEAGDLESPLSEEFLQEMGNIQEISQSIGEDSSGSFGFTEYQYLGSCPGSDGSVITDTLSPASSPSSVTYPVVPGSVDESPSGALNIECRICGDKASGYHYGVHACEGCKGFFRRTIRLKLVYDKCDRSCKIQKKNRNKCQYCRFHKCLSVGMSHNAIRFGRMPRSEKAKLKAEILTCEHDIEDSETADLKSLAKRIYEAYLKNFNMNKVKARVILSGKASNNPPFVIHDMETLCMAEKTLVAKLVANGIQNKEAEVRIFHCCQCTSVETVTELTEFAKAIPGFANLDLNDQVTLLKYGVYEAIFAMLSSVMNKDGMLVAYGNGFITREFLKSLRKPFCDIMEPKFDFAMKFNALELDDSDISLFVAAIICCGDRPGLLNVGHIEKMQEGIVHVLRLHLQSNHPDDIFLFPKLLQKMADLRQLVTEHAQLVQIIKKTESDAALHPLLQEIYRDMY
Nature of the data set: Agonist activity against human Gal4-fussed PPARalpha in HEK293 cells by luciferase reporter gene assay. In kind it is functional, cell-based. In outline:
(§3)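 Transactivation assay in HEK293 cells with a luciferase reporter. After cell lysis, luciferin is added and luminescence is read. EC50 is the ligand concentration giving half-maximal fold induction. Maximal efficacy is expressed as % of standards, with fenofibrate at 100 µM = 100% for PPARα and rosiglitazone at 1 µM = 100% for PPARγ. Data are normalized to known agonists at 1 µM.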

Data set [5] can be described thus: Drug level in hamster plasma at 10 mg/kg, po. In kind it is ADME, organism-based. The conditions noted are these: cricetinae, in vivo, read-out: Drug uptake. On the set-up: dose 10 mg/kg, route oral. A digest of the protocol:
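High-fat-fed hamsters (2 weeks on diet), 10 mg/kg po once daily for 21 days (n = 8). Vehicle: 5% cremophor/10% NMP/5% EtOH/80% water. Plasma drug level taken in the fasted state at 18 h post-dose.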

The subject of data set [6] is Hamster. Nature of the data set: Induction of hydrase mRNA level in hamster liver at 10 mg/kg, po after 6 hrs relative to fenofibrate. In kind it is functional, Cricetinae. In outline: (§4)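 Single oral dose of 10 mpk in hamsters, with fenofibrate reference at 100 mpk. Liver PDK4 and HD mRNA measured at 6 h post-dose. Values expressed relative to fenofibrate, set as 100%.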

Data set [7] has as its system Hamster. Nature of the data set: Antidyslipidemic activity in hamster assessed as decrease in triglyceride level at 10 mg/kg, po. Format: functional, Cricetinae. Also noted: scale not given: the % may be the effect or the level left. In outline: as §2
The subject of data set [8] is Hamster. Nature of the data set: Induction of PDK4 mRNA level in hamster liver at 10 mg/kg, po after 6 hrs relative to fenofibrate. In kind it is functional, Cricetinae. In outline: as §4
The nature of data set [9]: Drug level in hamster liver at 10 mg/kg, po. Format: ADME, organism-based. Also noted: dose 10 mg/kg, route oral. The conditions noted are these: cricetinae, in vivo, read-out: Drug uptake. In outline: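 High-fat-fed hamsters (2 weeks on diet), 10 mg/kg po once daily for 21 days (n = 8). Vehicle: 5% cremophor/10% NMP/5% EtOH/80% water. Liver drug level taken 1 h post-dose in the fed state.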

The species named for another data set is Cricetulus griseus. Nature of the data set: Agonist activity at hamster PPARalpha relative to fenofibrate. Format: functional.
Data set [10] deals with T2, Peroxisome proliferator-activated receptor gamma (Homo sapiens, UniProt P37231).
T2 sequence (P37231 whole entry): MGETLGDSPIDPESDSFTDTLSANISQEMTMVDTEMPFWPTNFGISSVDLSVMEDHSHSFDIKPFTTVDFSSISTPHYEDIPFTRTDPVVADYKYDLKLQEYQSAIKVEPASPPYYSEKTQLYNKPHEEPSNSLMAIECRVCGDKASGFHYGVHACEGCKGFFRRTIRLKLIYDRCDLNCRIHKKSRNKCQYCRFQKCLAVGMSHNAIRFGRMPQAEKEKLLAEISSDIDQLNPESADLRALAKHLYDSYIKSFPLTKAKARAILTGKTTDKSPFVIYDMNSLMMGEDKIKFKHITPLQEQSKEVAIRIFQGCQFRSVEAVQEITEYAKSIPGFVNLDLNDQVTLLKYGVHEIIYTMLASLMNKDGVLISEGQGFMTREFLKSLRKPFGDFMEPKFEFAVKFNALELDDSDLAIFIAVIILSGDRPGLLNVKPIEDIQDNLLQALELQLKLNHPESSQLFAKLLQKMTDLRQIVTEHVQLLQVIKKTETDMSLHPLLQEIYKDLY
Nature of the data set: Agonist activity against human Gal4-fussed PPARgamma in HEK293 cells by luciferase reporter gene assay. Format: functional, cell-based. A digest of the protocol: as §3

In data set [11] the target is T3, Peroxisome proliferator-activated receptor alpha (Homo sapiens) (UniProt Q07869).
T3 sequence (whole entry): T1 sequence (Q07869 whole entry)
Nature of the data set: Agonist activity against human Gal4-fussed PPARalpha by luciferase reporter gene assay relative to finofibrate. In kind it is functional. In outline: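 Gal4-fused human PPARα transactivation in HEK293 cells with a luciferase reporter, read as luminescence after cell lysis and luciferin addition. EC50 is the ligand concentration (µM) giving half-maximal fold induction. Maximal efficacy is expressed as a percentage of fenofibrate at 100 µM (set as 100%). Intrinsic activity is the response at 1 µM as a percentage of the standard at 1 µM.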

Data set [12] is described as follows: Mean retention time in Sprague-Dawley rat at 5 mg/kg, iv and 10 mg/kg, po. In kind it is ADME, organism-based. The conditions noted are these: in vivo. A digest of the protocol:
as §1

Data set [13] is described as follows: Half life in Sprague-Dawley rat at 5 mg/kg, iv and 10 mg/kg, po. In kind it is ADME, organism-based. The conditions noted are these: in vivo. A digest of the protocol:
as §1

A short description of data set [14]: Oral bioavailability in Sprague-Dawley rat at 10 mg/kg. Format: ADME, organism-based. The conditions noted are these: in vivo. In outline:
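Male Sprague-Dawley rats (n = 2). Oral dose 10 mg/kg, with 5 mg/kg IV for comparison. Vehicle: 10% NMP, 20% PEG-400, 70% potassium phosphate buffer.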

Data set [15] in a line: Volume of distribution at steady state Sprague-Dawley rat at 5 mg/kg, iv and 10 mg/kg, po. The conditions noted are these: in vivo, read-out: Vdss. Format: ADME, organism-based. In outline: as §1
Data set [16] concerns the target T4, Peroxisome proliferator-activated receptor gamma (Homo sapiens) (UniProt P37231).
T4 sequence (whole entry): T2 sequence (P37231 whole entry)
Nature of the data set: Agonist activity against human Gal4-fussed PPARgamma by luciferase reporter gene assay relative to rosiglitazone. For orientation: A reporter such as luciferase makes a cellular process visible.

Each structure is given as a SMILES string.

For `COC(=O)N(CC(=O)O)Cc1cccc(OCc2coc(-c3ccc(Cl)cc3)n2)c1`, the results for the EC50 in [1], in data set [4] and in data set [10] were 979 nM, 64 nM and 9190 nM, respectively. The clearance in data set [2] worked out at 0.7 mL/min/kg. The Activity is on record as 44% in the data set on Hamster [3], 192% in the data set with Hamster [6], 84% with Hamster [7] and 505% with Hamster [8]. Moreover, the figures for the concentration in [5] and in data set [9] were 72.9 µM and 83.8 µM, respectively. The Emax in the data set filed under Cricetulus griseus was determined as 84%; in data set [11], 78%; in [16], 46%. In data set [12], the MRT – broadly, the average time that molecules of a dose stay in the body – is 10.7 h. Further, the half-life – broadly, the time in which the quantity being followed falls by half – in [13] was 4.6 h. Besides, the bioavailability (in general, the share of a dose that reaches the circulation, judged against a reference dose that is usually intravenous) in data set [14] stood at 75%. Moreover, in data set [15], the Vd worked out at 0.2 L/kg.
